{
  "source": "ChEMBL document CHEMBL5154945",
  "about": "“Discovery and Optimization of Pyrrolopyrimidine Derivatives as Selective Disruptors of the Perinucleolar Compartment, a Marker of Tumor Progression toward Metastasis” (J Med Chem, 2022)",
  "key": {"HT-29": {"system": "HT-29", "assay": "Anticancer activity against human HT-29 cells assessed as cell growth inhibition", "assay_type": "functional, cell-based", "details": "dose 1-100 µM, DDE = dose-dependent effect"}, "[1]": {"molecular_target": "D(1A) dopamine receptor (Homo sapiens) (UniProt P21728)", "sequence (P21728 whole entry)": "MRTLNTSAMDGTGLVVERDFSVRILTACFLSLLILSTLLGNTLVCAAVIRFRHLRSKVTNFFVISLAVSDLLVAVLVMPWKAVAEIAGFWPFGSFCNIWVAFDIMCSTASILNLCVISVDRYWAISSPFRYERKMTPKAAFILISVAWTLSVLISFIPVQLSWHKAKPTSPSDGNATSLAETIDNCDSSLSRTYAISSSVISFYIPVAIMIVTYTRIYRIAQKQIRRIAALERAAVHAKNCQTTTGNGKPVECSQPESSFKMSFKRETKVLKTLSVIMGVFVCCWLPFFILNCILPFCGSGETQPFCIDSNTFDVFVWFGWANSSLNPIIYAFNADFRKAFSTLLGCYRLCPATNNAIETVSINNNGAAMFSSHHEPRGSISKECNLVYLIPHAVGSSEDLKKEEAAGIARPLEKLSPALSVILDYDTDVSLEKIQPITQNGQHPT", "assay": "Binding affinity to D1 receptor (unknown origin) at 10000 nM by radioligand displacement assay relative to control"}, "UO-31": {"system": "UO-31", "assay": "Anticancer activity against human UO-31 cells assessed as cell growth inhibition", "assay_type": "functional, cell-based", "details": "dose 1-100 µM, DDE = dose-dependent effect"}, "SNB-19": {"system": "SNB-19", "assay": "Anticancer activity against human SNB-19 cells assessed as cell growth inhibition", "assay_type": "functional, cell-based", "details": "dose 1-100 µM, DDE = dose-dependent effect"}, "HOP-62": {"system": "HOP-62", "assay": "Anticancer activity against human HOP-62 cells assessed as cell growth inhibition", "assay_type": "functional, cell-based", "details": "dose 1-100 µM, DDE = dose-dependent effect"}, "U-251": {"system": "U-251", "assay": "Anticancer activity against human U-251 cells assessed as cell growth inhibition", "assay_type": "functional, cell-based", "details": "dose 1-100 µM, DDE = dose-dependent effect"}, "SK-MEL-28": {"system": "SK-MEL-28", "assay": "Anticancer activity against human SK-MEL-28 cells assessed as cell growth inhibition", "assay_type": "functional, cell-based", "details": "dose 1-100 µM, DDE = dose-dependent effect"}, "[2]": {"molecular_target": "Muscarinic acetylcholine receptor M2 (Homo sapiens) (UniProt P08172)", "sequence (P08172 whole entry)": "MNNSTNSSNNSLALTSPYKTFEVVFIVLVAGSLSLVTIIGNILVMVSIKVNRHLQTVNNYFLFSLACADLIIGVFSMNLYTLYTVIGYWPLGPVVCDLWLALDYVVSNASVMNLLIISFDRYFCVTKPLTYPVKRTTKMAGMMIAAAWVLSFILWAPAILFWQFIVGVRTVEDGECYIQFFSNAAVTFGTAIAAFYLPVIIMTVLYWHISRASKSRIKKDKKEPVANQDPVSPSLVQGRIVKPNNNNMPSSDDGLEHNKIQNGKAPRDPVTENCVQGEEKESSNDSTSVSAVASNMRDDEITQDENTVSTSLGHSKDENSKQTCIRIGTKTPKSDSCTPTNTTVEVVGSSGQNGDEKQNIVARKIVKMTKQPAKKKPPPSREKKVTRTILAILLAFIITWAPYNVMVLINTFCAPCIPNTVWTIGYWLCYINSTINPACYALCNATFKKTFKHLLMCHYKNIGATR", "assay": "Binding affinity to M2 receptor (unknown origin) at 10000 nM by radioligand displacement assay relative to control"}, "PC-3M [3]": {"system": "PC-3M", "assay": "Antiproliferative activity against human PC-3M cells expressing PTB/GFP fusion protein assessed as inhibition of nucleolar volume measured after 24 hrs by Nucleolar-id Green Detection based confocal microscopic analysis", "assay_type": "functional, cell-based"}, "[4]": {"molecular_target": "5-hydroxytryptamine receptor 2A (Homo sapiens) (UniProt P28223)", "assay": "Binding affinity to 5-HT2A receptor (unknown origin) at 10000 nM by radioligand displacement assay relative to control"}, "OVCAR-5": {"system": "OVCAR-5", "assay": "Anticancer activity against human OVCAR-5 cells assessed as cell growth inhibition", "assay_type": "functional, cell-based", "details": "dose 1-100 µM, DDE = dose-dependent effect"}, "SN12C": {"system": "SN12C", "assay": "Anticancer activity against human SN12C cells assessed as cell growth inhibition", "assay_type": "functional, cell-based", "details": "dose 1-100 µM, DDE = dose-dependent effect"}, "[5]": {"molecular_target": "Alpha-2B adrenergic receptor (Homo sapiens) (UniProt P18089)", "sequence (P18089 whole entry)": "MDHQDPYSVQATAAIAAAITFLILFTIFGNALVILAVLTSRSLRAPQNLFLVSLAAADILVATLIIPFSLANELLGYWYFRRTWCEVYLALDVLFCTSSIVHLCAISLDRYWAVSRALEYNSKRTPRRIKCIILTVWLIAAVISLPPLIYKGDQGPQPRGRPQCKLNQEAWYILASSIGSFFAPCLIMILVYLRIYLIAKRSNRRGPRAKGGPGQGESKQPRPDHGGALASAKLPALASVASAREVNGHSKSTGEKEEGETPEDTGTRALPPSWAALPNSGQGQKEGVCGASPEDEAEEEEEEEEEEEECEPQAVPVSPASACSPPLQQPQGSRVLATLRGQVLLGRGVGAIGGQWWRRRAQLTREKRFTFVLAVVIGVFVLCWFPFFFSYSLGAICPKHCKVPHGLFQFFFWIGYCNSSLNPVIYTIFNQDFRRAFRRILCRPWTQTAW", "assay": "Binding affinity to alpha2B receptor (unknown origin) at 10000 nM by radioligand displacement assay relative to control"}, "SW-620": {"system": "SW-620", "assay": "Anticancer activity against human SW-620 cells assessed as cell growth inhibition", "assay_type": "functional, cell-based", "details": "dose 1-100 µM, DDE = dose-dependent effect"}, "IGROV-1": {"system": "IGROV-1", "assay": "Anticancer activity against human IGROV-1 cells assessed as cell growth inhibition", "assay_type": "functional, cell-based", "details": "dose 1-100 µM, DDE = dose-dependent effect"}, "M14": {"system": "M14", "assay": "Anticancer activity against human M14 cells assessed as cell growth inhibition", "assay_type": "functional, cell-based", "details": "dose 1-100 µM, DDE = dose-dependent effect"}, "[6]": {"molecular_target": "Beta-1 adrenergic receptor (Homo sapiens) (UniProt P08588)", "sequence (P08588 whole entry, looked up)": "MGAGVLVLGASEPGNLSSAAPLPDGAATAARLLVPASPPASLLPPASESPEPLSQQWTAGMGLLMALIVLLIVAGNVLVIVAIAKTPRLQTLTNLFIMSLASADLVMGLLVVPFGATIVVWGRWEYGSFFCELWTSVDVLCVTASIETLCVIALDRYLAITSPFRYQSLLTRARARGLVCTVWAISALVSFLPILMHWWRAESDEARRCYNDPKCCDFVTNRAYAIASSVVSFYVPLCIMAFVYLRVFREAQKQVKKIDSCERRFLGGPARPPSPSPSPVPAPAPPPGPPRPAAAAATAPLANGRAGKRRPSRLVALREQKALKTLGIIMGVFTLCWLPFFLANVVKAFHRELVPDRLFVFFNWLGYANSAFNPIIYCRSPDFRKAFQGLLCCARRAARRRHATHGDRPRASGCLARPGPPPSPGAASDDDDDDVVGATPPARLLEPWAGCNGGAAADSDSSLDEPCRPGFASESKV", "assay": "Binding affinity to beta1 receptor (unknown origin) at 10000 nM by radioligand displacement assay relative to control"}, "[7]": {"molecular_target": "Mu-type opioid receptor (Homo sapiens) (UniProt P35372)", "sequence (P35372 whole entry)": "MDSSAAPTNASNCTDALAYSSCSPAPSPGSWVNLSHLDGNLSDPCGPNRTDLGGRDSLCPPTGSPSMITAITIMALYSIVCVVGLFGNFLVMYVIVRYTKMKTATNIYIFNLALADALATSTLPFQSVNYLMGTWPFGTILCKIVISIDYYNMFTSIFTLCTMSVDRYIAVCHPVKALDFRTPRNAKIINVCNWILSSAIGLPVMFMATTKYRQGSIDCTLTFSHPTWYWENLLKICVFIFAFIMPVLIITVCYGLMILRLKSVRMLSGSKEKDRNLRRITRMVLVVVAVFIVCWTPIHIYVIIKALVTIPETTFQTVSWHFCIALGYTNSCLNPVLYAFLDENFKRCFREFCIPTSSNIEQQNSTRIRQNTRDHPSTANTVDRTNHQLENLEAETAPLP", "assay": "Binding affinity to MOR receptor (unknown origin) at 10000 nM by radioligand displacement assay relative to control"}, "HCC 2998": {"system": "HCC 2998", "assay": "Anticancer activity against human HCC 2998 cells assessed as cell growth inhibition", "assay_type": "functional, cell-based", "details": "dose 1-100 µM, DDE = dose-dependent effect"}, "[8]": {"molecular_target": "Alpha-2A adrenergic receptor (Homo sapiens) (UniProt P08913)", "sequence (P08913 whole entry)": "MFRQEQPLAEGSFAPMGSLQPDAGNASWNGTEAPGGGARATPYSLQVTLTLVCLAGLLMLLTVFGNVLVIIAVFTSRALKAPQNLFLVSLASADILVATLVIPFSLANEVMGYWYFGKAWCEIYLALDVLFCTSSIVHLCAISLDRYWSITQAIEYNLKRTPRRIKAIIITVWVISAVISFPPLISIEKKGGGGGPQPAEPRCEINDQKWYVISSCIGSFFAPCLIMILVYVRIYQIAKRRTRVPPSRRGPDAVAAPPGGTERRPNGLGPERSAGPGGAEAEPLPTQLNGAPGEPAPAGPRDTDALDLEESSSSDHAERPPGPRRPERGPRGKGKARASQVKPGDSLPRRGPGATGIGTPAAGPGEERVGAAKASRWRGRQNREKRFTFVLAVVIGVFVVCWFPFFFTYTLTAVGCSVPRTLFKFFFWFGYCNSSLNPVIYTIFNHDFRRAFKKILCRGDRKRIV", "assay": "Binding affinity to alpha2A receptor (unknown origin) at 10000 nM by radioligand displacement assay relative to control"}, "PC-3M [9]": {"system": "PC-3M", "assay": "Antiproliferative activity against human PC-3M cells expressing PTB/GFP fusion protein assessed as disruption of RNA synthesis marker RP-194 at 1 uM and measured after 1 hr by DAPI staining based immunofluorescence microscopy", "assay_type": "functional, cell-based", "in_short": "(§1)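 50,000 PC3M cells on chamber slides were treated with 1 μM compound for 1 h at 37 °C, then fixed in 4% paraformaldehyde for 15 min, permeabilized with 0.3% Triton X-100 and blocked in 3% BSA. Primary antibodies were anti-RPA194 (1:200) and anti-NOPP140 (1:100), overnight at 4 °C, followed by secondary antibodies and DAPI mounting. Confocal images at 63×, three images of about 200 cells per group; counts of bright objects were normalized to DAPI-stained nuclei.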"}, "[10]": {"molecular_target": "Sigma intracellular receptor 2 (Homo sapiens, UniProt Q5BJF2)", "sequence (Q5BJF2 whole entry)": "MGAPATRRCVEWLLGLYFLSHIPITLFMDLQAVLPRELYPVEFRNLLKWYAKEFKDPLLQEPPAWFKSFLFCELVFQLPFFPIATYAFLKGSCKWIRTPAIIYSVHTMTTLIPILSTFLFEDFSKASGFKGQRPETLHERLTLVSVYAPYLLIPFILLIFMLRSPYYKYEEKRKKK", "assay": "Binding affinity to sigma2 receptor (unknown origin) by radioligand displacement assay"}, "[11]": {"assay": "Tmax in female BALB/c mouse at 25 mg/kg, ip and measured upto 48 hrs by LC-MS/MS analysis", "assay_type": "ADME, organism-based", "details": "in vivo", "in_short": "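Fed female BALB/c mice, about 6–8 weeks old and 25–30 g, received a single IP dose of 5 or 25 mpk in NMP/PEG400/HP-β-CD aqueous vehicle (0.5 mg/mL for the 5 mpk dose). Three mice per time point were sampled up to 48 h by retro-orbital bleed under isoflurane into K2EDTA. Plasma was spun at 2000 g, 4 °C, frozen at -80 °C, and assayed by LC/MS/MS.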"}, "PC-3M [12]": {"system": "PC-3M", "assay": "Antiproliferative activity against human PC-3M cells expressing PTB/GFP fusion protein assessed as disruption of RNA synthesis marker NOPP140 at 1 uM measured after 1 hr by DAPI staining based immunofluorescence microscopy", "assay_type": "functional, cell-based", "in_short": "as §1"}, "PC-3M [13]": {"system": "PC-3M", "assay": "Antiproliferative activity against human PC-3M cells expressing PTB/GFP fusion protein assessed as cell growth inhibition at 0.1 to 10 uM and measured every four hrs for 130 hrs by IncuCyte zoom live cell analysis", "assay_type": "functional, cell-based", "details": "dose 0.1-10 µM", "in_short": "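PC3M cells stably expressing GFP-PTB, grown in DMEM with 10% FBS and 1% penicillin/streptomycin, seeded at 1.25×10^4 cells/ml in 384-well plates and left overnight at 37 °C, 5% CO2. Compound added in DMEM to give 11 final concentrations from 10 nM to 20 μM. Brightfield images were taken every 4 h for about 130 h and scored as percent confluence.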"}, "[14]": {"molecular_target": "5-hydroxytryptamine receptor 1E (Homo sapiens) (UniProt P28566)", "sequence (P28566 whole entry)": "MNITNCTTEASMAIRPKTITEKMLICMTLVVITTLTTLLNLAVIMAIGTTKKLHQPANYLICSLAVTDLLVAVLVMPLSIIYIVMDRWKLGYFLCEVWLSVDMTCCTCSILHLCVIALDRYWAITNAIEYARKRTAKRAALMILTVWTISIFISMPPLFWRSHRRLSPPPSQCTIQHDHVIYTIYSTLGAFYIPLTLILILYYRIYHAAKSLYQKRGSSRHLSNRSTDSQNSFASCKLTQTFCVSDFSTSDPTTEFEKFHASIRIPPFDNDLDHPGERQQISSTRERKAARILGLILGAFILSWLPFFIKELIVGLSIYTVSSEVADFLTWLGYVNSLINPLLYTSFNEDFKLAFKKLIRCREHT", "assay": "Binding affinity to 5-HT1E receptor (unknown origin) at 10000 nM by radioligand displacement assay relative to control"}, "[15]": {"molecular_target": "Muscarinic acetylcholine receptor M5 (Homo sapiens) (UniProt P08912)", "sequence (P08912 whole entry)": "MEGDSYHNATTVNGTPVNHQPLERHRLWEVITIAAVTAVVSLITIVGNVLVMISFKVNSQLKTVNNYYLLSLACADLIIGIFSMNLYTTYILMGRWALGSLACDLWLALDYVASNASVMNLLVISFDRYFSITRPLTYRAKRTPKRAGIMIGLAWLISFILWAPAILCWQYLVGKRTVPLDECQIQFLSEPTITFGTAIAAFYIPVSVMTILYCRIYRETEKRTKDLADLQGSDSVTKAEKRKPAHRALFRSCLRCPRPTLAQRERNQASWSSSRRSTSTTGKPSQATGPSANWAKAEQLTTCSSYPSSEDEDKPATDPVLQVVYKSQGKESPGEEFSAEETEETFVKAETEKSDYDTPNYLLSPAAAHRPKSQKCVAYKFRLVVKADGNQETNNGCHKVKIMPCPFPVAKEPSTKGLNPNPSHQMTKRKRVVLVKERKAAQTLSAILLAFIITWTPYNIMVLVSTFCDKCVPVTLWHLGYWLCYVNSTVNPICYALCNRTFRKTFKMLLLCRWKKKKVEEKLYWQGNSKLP", "assay": "Binding affinity to M5 receptor (unknown origin) at 10000 nM by radioligand displacement assay relative to control"}, "SF-295": {"system": "SF-295", "assay": "Anticancer activity against human SF-295 cells assessed as cell growth inhibition", "assay_type": "functional, cell-based", "details": "dose 1-100 µM, DDE = dose-dependent effect"}, "SNB-75": {"system": "SNB-75", "assay": "Anticancer activity against human SNB-75 cells assessed as cell growth inhibition", "assay_type": "functional, cell-based", "details": "dose 1-100 µM, DDE = dose-dependent effect"}, "LOX IMVI": {"system": "LOX IMVI", "assay": "Anticancer activity against human LOX IMVI cells assessed as cell growth inhibition", "assay_type": "functional, cell-based", "details": "dose 1-100 µM, DDE = dose-dependent effect"}, "SK-MEL-5": {"system": "SK-MEL-5", "assay": "Anticancer activity against human SK-MEL-5 cells assessed as cell growth inhibition", "assay_type": "functional, cell-based", "details": "dose 1-100 µM, DDE = dose-dependent effect"}, "SK-MEL-2": {"system": "SK-MEL-2", "assay": "Anticancer activity against human SK-MEL-2 cells assessed as cell growth inhibition", "assay_type": "functional, cell-based", "details": "dose 1-100 µM, DDE = dose-dependent effect"}, "[16]": {"molecular_target": "Alpha-1D adrenergic receptor (Homo sapiens, UniProt P25100)", "sequence (P25100 whole entry)": "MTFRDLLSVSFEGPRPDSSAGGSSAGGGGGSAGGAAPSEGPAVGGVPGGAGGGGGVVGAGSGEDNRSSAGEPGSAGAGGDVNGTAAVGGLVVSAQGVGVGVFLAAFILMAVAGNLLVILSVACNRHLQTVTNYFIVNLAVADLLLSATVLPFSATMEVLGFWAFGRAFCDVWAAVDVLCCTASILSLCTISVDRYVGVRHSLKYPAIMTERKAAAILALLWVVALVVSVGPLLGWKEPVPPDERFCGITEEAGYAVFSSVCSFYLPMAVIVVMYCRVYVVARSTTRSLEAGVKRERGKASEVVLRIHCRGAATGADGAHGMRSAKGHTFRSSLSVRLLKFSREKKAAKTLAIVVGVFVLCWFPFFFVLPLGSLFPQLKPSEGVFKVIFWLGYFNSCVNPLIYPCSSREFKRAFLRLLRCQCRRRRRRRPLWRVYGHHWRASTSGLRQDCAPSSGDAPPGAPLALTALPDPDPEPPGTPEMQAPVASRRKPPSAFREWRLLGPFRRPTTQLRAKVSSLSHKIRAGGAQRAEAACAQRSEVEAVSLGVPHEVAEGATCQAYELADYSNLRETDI", "assay": "Binding affinity to alpha1D receptor (unknown origin) by radioligand displacement assay"}, "[17]": {"details": "mouse, in vivo, ip, 50 mg/kg, 48 h"}, "[18]": {"molecular_target": "Alpha-1B adrenergic receptor (Homo sapiens) (UniProt P35368)", "assay": "Binding affinity to alpha1B receptor (unknown origin) at 10000 nM by radioligand displacement assay relative to control"}, "UACC-257": {"system": "UACC-257", "assay": "Anticancer activity against human UACC-257 cells assessed as cell growth inhibition", "assay_type": "functional, cell-based", "details": "dose 1-100 µM, DDE = dose-dependent effect"}, "[19]": {"molecular_target": "Sodium-dependent noradrenaline transporter (Homo sapiens) (UniProt P23975)", "sequence (P23975 whole entry)": "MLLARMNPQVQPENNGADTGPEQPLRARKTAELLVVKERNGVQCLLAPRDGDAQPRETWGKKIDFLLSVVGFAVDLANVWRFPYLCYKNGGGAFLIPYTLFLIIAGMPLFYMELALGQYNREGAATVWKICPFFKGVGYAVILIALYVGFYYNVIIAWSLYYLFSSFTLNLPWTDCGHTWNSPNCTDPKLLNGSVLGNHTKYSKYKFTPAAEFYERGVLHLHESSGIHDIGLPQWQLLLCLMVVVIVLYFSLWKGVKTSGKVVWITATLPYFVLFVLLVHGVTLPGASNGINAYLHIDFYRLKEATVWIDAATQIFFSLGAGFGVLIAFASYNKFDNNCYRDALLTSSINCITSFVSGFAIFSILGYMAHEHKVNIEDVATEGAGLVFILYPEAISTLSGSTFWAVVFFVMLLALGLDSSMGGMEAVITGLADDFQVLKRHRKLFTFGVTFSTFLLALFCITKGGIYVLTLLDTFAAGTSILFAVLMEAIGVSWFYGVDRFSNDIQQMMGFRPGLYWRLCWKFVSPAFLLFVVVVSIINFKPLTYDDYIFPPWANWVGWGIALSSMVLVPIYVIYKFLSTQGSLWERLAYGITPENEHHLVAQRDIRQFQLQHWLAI", "assay": "Binding affinity to NET receptor (unknown origin) at 10000 nM by radioligand displacement assay relative to control"}},
  "note": "pIC50, pKi: −log10 of the molar value. Calls of active or inactive are those of the source. The calls are words filed in the database; no cut-off is given here.",
  "data": [
    {"smiles": "N=c1c2c(-c3ccccc3)c(-c3ccccc3)n(Cc3ccccc3)c2ncn1[C@H]1CC[C@H](O)CC1", "note": "[ML-246]", "values": [
      {"measurement": "Activity", "setting": "HT-29", "result": "Dde"},
      {"measurement": "Activity", "setting": "[1]", "result": "< 50", "unit": "%"},
      {"measurement": "Activity", "setting": "UO-31", "result": "Dde"},
      {"measurement": "Activity", "setting": "SNB-19", "result": "Dde"},
      {"measurement": "Activity", "setting": "HOP-62", "result": "Dde"},
      {"measurement": "Activity", "setting": "U-251", "result": "Dde"},
      {"measurement": "Activity", "setting": "SK-MEL-28", "result": "Dde"},
      {"measurement": "Activity", "setting": "[2]", "result": "< 50", "unit": "%"},
      {"measurement": "pIC50", "setting": "PC-3M [3]", "result": 6.21},
      {"measurement": "Activity", "setting": "[4]", "result": "< 50", "unit": "%"},
      {"measurement": "Activity", "setting": "OVCAR-5", "result": "Dde"},
      {"measurement": "Activity", "setting": "SN12C", "result": "Dde"},
      {"measurement": "Activity", "setting": "[5]", "result": "< 50", "unit": "%"},
      {"measurement": "Activity", "setting": "SW-620", "result": "Dde"},
      {"measurement": "Activity", "setting": "IGROV-1", "result": "Dde"},
      {"measurement": "Activity", "setting": "M14", "result": "Dde"},
      {"measurement": "Activity", "setting": "[6]", "result": "< 50", "unit": "%"},
      {"measurement": "Activity", "setting": "[7]", "result": "< 50", "unit": "%"},
      {"measurement": "Activity", "setting": "HCC 2998", "result": "Dde"},
      {"measurement": "Activity", "setting": "[8]", "result": "< 50", "unit": "%"},
      {"measurement": "Activity", "setting": "PC-3M [9]", "result": "Active"},
      {"measurement": "pKi", "setting": "[10]", "result": 6.61},
      {"measurement": "Tmax", "setting": "[11]", "result": 30, "unit": "min"},
      {"measurement": "Activity", "setting": "PC-3M [12]", "result": "Active"},
      {"measurement": "Activity", "setting": "PC-3M [13]", "result": "Active"},
      {"measurement": "Activity", "setting": "[14]", "result": "< 50", "unit": "%"},
      {"measurement": "Activity", "setting": "[15]", "result": "< 50", "unit": "%"},
      {"measurement": "Activity", "setting": "SF-295", "result": "Dde"},
      {"measurement": "Activity", "setting": "SNB-75", "result": "Dde"},
      {"measurement": "Activity", "setting": "LOX IMVI", "result": "Dde"},
      {"measurement": "Activity", "setting": "SK-MEL-5", "result": "Dde"},
      {"measurement": "Activity", "setting": "SK-MEL-2", "result": "Dde"},
      {"measurement": "pKi", "setting": "[16]", "result": 5.49},
      {"measurement": "Tmax", "setting": "[17]", "result": 30, "unit": "min"},
      {"measurement": "Activity", "setting": "[18]", "result": "< 50", "unit": "%"},
      {"measurement": "Activity", "setting": "UACC-257", "result": "Dde"},
      {"measurement": "Activity", "setting": "[19]", "result": "< 50", "unit": "%"}
    ]}
  ]
}
